14 molecules from ChEMBL document CHEMBL5120809, “Dimers of isatin derived α-methylene-γ-butyrolactone as potent anti-cancer agents” (Bioorg Med Chem Lett, 2022) can be followed below.

Calls of active or inactive are those of the source. The calls are words filed in the database; no cut-off is given here.

The subject of assay [1] is OVCAR-5. The assay can be described thus: Antiproliferative activity against human OVCAR-5 cells assessed as cell growth inhibition measured after 3 days by cell viability assay. In kind it is functional, cell-based. The note with it: OVCAR-5, 72 h.
The subject of assay [2] is A2780. The assay can be described thus: Antiproliferative activity against human A2780 cells assessed as cell growth inhibition measured after 3 days by cell viability assay. Type of assay: functional, cell-based. The note with it: A2780, 72 h.
In another assay the test system is MIA PaCa-2. The assay can be described thus: Antiproliferative activity against human MIA PaCa-2 cells assessed as cell growth inhibition measured after 3 days by cell viability assay. The note with it: MIA PaCa-2, 72 h. Type of assay: functional, cell-based.
In assay [3] the target is Transcription factor p65 (Homo sapiens) (UniProt Q04206). The assay is described as follows: Inhibition of TNF-alpha induced RELA in human A549 cells assessed as reduction in NFkappaB mediated gene expression pretreated for 2 hrs followed by TNF-alpha stimulation for 3 hrs by […]. The note with it: filed as modulator, DDE = dose-dependent effect. Type of assay: cell-based. In a few lines: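 TNFα-induced NFκB reporter assay run as a dose-response with compound.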
Transcription factor p65 (Homo sapiens), sequence (Q04206 whole entry): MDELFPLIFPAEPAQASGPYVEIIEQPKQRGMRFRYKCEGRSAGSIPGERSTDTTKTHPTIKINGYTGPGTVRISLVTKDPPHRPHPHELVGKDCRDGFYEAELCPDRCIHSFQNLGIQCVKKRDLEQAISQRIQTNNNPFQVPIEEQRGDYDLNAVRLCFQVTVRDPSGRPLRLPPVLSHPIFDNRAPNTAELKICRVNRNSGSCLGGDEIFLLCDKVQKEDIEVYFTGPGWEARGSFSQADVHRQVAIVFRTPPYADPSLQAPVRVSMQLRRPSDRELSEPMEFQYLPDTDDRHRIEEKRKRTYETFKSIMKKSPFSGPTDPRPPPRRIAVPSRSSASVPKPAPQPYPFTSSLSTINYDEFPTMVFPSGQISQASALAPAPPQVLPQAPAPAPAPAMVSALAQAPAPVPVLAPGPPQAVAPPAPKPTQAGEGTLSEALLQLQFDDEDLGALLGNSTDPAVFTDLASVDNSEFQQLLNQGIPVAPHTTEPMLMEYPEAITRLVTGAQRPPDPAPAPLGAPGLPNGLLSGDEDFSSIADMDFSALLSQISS

Assay [4] deals with A2780. The assay can be described thus: Inhibition of cell migration in human A2780 cells at 500 nM measured up to 48 hrs by wound healing scratch assay. Type of assay: functional. Set-up: scale not given: the % may be the effect or the level left. A digest of the protocol:
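Wound-healing scratch assay: A2780 cells treated with DMSO or 500nM compound, imaged at 0, 12, 24 and 48h; wound closure quantified relative to DMSO wells.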

A further assay deals with CCRF-CEM. The assay is described as follows: Antiproliferative activity against human CCRF-CEM cells assessed as cell growth inhibition by measuring reduction in net protein increase inhibition by SRB assay. In kind it is functional. The note with it: pooled result: one value given for 6 cell lines, strains, targets or settings.
Assay [5] has as its target Transcription factor p65 (Homo sapiens) (UniProt Q04206). The assay can be described thus: Covalent modification of RELA in human OVCAR-5 cells assessed as high molecular weight band formation at 10 uM incubated for 2 hrs by Western blot analysis. In kind it is cell-based. The note with it: filed as modulator. A digest of the protocol: (§1)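 Non-transformed immortalized fallopian tube epithelial FT282C11, MiaPaCa2 or OVCAR5 cells treated with or without compound; lysates analysed by western blot probed with RELA antibody for high molecular weight bands.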

The target is the same in assay [6]. The assay is described as follows: Covalent modification of RELA in human OVCAR-5 cells assessed as increase in PARP cleavage at 10 uM incubated for 2 hrs by Western blot analysis. In kind it is cell-based. The note with it: filed as modulator. In a few lines: (§2)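 Cancer cells treated with or without compound; lysates analysed by western blot for PARP cleavage.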

For assay [7] the target is unchanged. The assay can be described thus: Covalent modification of RELA in TNF-alpha induced human OVCAR-5 cells assessed as inhibition of phosphorylation of IkappaB-alpha at 10 uM pretreated for 2 hrs followed by TNF-alpha stimulation for 10 mins by Western blot analysis. Type of assay: cell-based. The note with it: filed as modulator. In a few lines: (§3)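 Two sets of OVCAR5 cells treated with DMSO or compound; one set stimulated with TNFα, the other left unstimulated as control; read-out by western blot.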

In assay [8] the test system is OVCAR-5. The assay is described as follows: Antiproliferative activity against human OVCAR-5 cells assessed as cell growth inhibition at 1.11 to 10 uM incubated for 6 hrs followed by compound removal and measured up to 72 hrs by IncuCyte live-cell imaging assay. Type of assay: functional, cell-based.
For the next assay, the system named is SF-268. The assay can be described thus: Antiproliferative activity against human SF-268 cells assessed as reduction in the net protein increase inhibition by SRB assay. Type of assay: functional. The note with it: pooled result: one value given for 6 cell lines, strains, targets or settings.
In assay [9] the target is Transcription factor p65 (Homo sapiens) (UniProt Q04206). The assay can be described thus: Covalent modification of RELA in TNF-alpha induced human OVCAR-5 cells assessed as inhibition of nuclear localization of protein at 10 uM pretreated for 2 hrs followed by TNF-alpha stimulation for 10 mins by Western blot analysis. In kind it is cell-based. The note with it: filed as modulator. In a few lines:
as §3

For assay [10] the target is unchanged. The assay is described as follows: Covalent modification of RELA in human MIA PaCa-2 cells assessed as high molecular weight band formation at 10 uM incubated for 2 hrs by Western blot analysis. In kind it is cell-based. The note with it: filed as modulator. In a few lines:
as §1

Assay [11] shares this target. The assay is described as follows: Covalent modification of RELA in human FT282C11 cells assessed as high molecular weight band formation at 10 uM incubated for 2 hrs by Western blot analysis. The note with it: filed as modulator. In kind it is cell-based. A digest of the protocol: as §1
The target is the same in assay [12]. The assay can be described thus: Covalent modification of RELA in human OVCAR-5 cells assessed as high molecular weight band formation incubated for 2 hrs by Western blot analysis. Type of assay: cell-based. The note with it: filed as modulator. A digest of the protocol:
as §1

Assay [13] has the same target. The assay can be described thus: Covalent modification of RELA in human MIA PaCa-2 cells assessed as increase in PARP cleavage at 10 uM incubated for 2 hrs by Western blot analysis. Type of assay: cell-based. The note with it: filed as modulator. A digest of the protocol: as §2
A further assay is filed under the species Homo sapiens. The assay can be described thus: Covalent modification of N-terminal hexa-his-tagged human recombinant IKKbeta/ N-terminus mouse recombinant RELA (1 to 325 residues) assessed as tertiary complex formation with RELA by measuring high molecular weight band formation at 1:1:1 protein/protein to compound concentration measured after 24 hrs by SDS-PAGE based silver staining analysis. The note with it: filed as modulator. In a few lines:
(§4)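 Recombinant RELA and/or IKKβ proteins incubated in vitro with compound at equimolar or 10x concentration; mixtures resolved by SDS-PAGE and silver stained to detect the recombinant proteins and high molecular weight bands.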

For assay [14], the system named is A2780. The assay is described as follows: Inhibition of colony formation in human A2780 cells measured every day up to 4 days by IncuCyte live-cell imaging assay. In kind it is functional, cell-based. The note with it: DDE = dose-dependent effect. In a few lines: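 A2780 ovarian cancer cells sparsely plated and grown with or without compound for 4 days under continuous Incucyte S3 live-cell imaging; colonies quantified against DMSO-treated wells at several time points.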

For assay [15], the target named is T1, Inhibitor of nuclear factor kappa-B kinase subunit beta (Homo sapiens) (UniProt O14920).
T1 sequence (whole entry): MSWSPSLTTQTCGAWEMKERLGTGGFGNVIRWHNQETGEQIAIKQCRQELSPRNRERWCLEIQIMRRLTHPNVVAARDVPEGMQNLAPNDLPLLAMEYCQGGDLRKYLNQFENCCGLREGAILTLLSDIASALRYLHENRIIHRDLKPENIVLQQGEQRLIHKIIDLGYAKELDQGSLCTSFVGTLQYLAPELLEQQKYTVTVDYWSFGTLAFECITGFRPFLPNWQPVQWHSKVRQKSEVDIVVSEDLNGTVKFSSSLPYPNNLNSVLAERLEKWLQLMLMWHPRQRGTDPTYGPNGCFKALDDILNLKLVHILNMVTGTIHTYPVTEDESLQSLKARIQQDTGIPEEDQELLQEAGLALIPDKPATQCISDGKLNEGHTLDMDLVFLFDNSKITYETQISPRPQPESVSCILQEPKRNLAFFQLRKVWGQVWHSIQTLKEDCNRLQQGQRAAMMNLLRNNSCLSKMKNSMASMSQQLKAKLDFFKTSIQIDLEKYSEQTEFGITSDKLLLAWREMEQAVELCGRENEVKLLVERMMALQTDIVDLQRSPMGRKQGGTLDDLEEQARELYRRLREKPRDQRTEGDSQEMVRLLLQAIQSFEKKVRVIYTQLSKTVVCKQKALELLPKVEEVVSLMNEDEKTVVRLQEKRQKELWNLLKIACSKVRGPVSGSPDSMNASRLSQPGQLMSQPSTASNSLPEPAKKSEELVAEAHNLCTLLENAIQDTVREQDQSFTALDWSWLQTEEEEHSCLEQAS
The assay can be described thus: Covalent modification of N-terminal hexa-his-tagged human recombinant IKKbeta assessed as high molecular weight band formation at 1:1 protein to compound concentration measured after 24 hrs by SDS-PAGE based silver staining analysis. The note with it: filed as modulator. A digest of the protocol:
as §4

With `C=C1CC2(OC1=O)C(=O)N(CCN1C(=O)C3(CC(=C)C(=O)O3)c3ccccc31)c1ccccc12` (stereo unspecified), the results for the IC50 in the assay with OVCAR-5 [1] and in the assay with A2780 [2] were 0.32 µM and 0.39 µM, respectively.
`C=C1CC2(OC1=O)C(=O)N(CCCCCCCCCCCCN1C(=O)C3(CC(=C)C(=O)O3)c3ccccc31)c1ccccc12` (stereo unspecified): the IC50 came to 0.42 µM in the assay on OVCAR-5 [1], 0.5 µM in the assay with A2780 [2] and 1.5 µM in the assay with MIA PaCa-2.
On the same counts, the results for `C=C1CC2(OC1=O)C(=O)N(CCCCCCCCCN1C(=O)C3(CC(=C)C(=O)O3)c3ccccc31)c1ccccc12` (stereo unspecified) are 0.48 µM, 1.08 µM and 1.22 µM.
Regarding `C=C1CC2(OC1=O)C(=O)N(CCCCCCCN1C(=O)C3(CC(=C)C(=O)O3)c3ccccc31)c1ccccc12` (stereo unspecified), the IC50 stood at 0.34 µM with OVCAR-5 [1], 0.41 µM in the assay on A2780 [2] and 0.26 µM in the assay on MIA PaCa-2.
As to `C=C1CC2(OC1=O)C(=O)N(CCCCCCN1C(=O)C3(CC(=C)C(=O)O3)c3ccccc31)c1ccccc12` (stereo unspecified), the IC50 in the assay with OVCAR-5 [1] was 0.3 µM; in the assay with A2780 [2], 0.41 µM; in the assay with MIA PaCa-2 it was 0.23 µM.
On the same counts, the results for `C=C1CC2(OC1=O)C(=O)N(CCCCCN1C(=O)C3(CC(=C)C(=O)O3)c3ccccc31)c1ccccc12` (stereo unspecified) are 0.09 µM, 0.27 µM and 0.2 µM.
On to `C=C1CC2(OC1=O)C(=O)N(CCCCCCCCCCN1C(=O)C3(CC(=C)C(=O)O3)c3ccccc31)c1ccccc12` (stereo unspecified), for which the IC50 was determined as 0.41 µM in the assay with OVCAR-5 [1], 0.49 µM in the assay with A2780 [2] and 0.56 µM in the assay with MIA PaCa-2.
On to `C=C1CC2(OC1=O)C(=O)N(CCCN1C(=O)C3(CC(=C)C(=O)O3)c3ccccc31)c1ccccc12` (stereo unspecified), for which the inhibition entry (in assay [3]; with A2780 [14]) was “Dde” throughout. In the assay with A2780 [4], this molecule gave an Activity of 50%. Besides, the GI50 was 0.38 µM in the assay with CCRF-CEM and 1.76 µM in the assay on SF-268. Also, the outcome (in [5]; in assay [6]; in assay [7]; in the assay with OVCAR-5 [8]; in [9]; in [10]) was Active. Besides, the result (in assay [11]; in [12]; in assay [13]; in the assay listed under Homo sapiens; in assay [15]) was Active. Moreover, the IC50 with OVCAR-5 [1] worked out at 0.09 µM; in the assay with A2780 [2], 0.23 µM; in the assay on MIA PaCa-2, 0.13 µM.
Consider `C=C1CC2(OC1=O)C(=O)Nc1ccccc12` (stereo unspecified), for which the IC50 in the assay with OVCAR-5 [1] is 3.13 µM; in the assay with A2780 [2] it was 0.99 µM; with MIA PaCa-2, 2.05 µM.
With `C=C1CC2(OC1=O)C(=O)N(Cc1ccc(CN3C(=O)C4(CC(=C)C(=O)O4)c4ccccc43)cc1)c1ccccc12` (stereo unspecified), the IC50 in the assay with OVCAR-5 [1] is 0.18 µM; in the assay with A2780 [2], 0.31 µM; with MIA PaCa-2 it was 0.27 µM.
`C=C1CC2(OC1=O)C(=O)N(CCCCCCCCN1C(=O)C3(CC(=C)C(=O)O3)c3ccccc31)c1ccccc12` (stereo unspecified): the figures for the IC50 with OVCAR-5 [1], in the assay on A2780 [2] and with MIA PaCa-2 were 0.39 µM, 0.6 µM and 0.74 µM, respectively.
On the same counts, the results for `C=C1CC2(OC1=O)C(=O)N(CCCCCCCCCCCN1C(=O)C3(CC(=C)C(=O)O3)c3ccccc31)c1ccccc12` (stereo unspecified) are 0.83 µM, 0.77 µM and 2.03 µM.
As for `C=C1CC2(OC1=O)C(=O)N(CCCCN1C(=O)C3(CC(=C)C(=O)O3)c3ccccc31)c1ccccc12` (stereo unspecified), the results for the IC50 with OVCAR-5 [1] and with A2780 [2] were 0.15 µM and 0.36 µM, respectively.
With `CC1CC2(OC1=O)C(=O)N(CCCCCCCN1C(=O)C3(CC(C)C(=O)O3)c3ccccc31)c1ccccc12` (stereo unspecified), the IC50 in the assay on OVCAR-5 [1], with A2780 [2] and with MIA PaCa-2 was over 10 µM each time.
